SUMO HTRF inh = inhibitors of in vitro SUMOylation cascade, primary screen, biochemical, HTRF, uHTS; SUMO-conjugating enzyme UBC9 (Homo sapiens), P63279; HTRF SUMOylation assay, SAE1/SAE2 + UBC9; inhibition, % at 35 µM; 290,000 compounds, 0.36% hits; AID 2006, 2009; in the data active = inhibition above about 50%, passing the limit was not always enough
Target sequence (P63279 whole entry, looked up): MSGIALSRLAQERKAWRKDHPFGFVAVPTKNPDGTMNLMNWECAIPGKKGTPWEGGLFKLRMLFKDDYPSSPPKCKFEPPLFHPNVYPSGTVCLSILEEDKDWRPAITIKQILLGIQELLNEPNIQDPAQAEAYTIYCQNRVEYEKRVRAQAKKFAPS
ALR inh = inhibitors of human ALR sulfhydryl oxidase, primary screen, biochemical, H2O2 detection, HRP-luminol luminescence, single point; purified ALR, DTT oxidation; FAD-linked sulfhydryl oxidase ALR (Homo sapiens), P55789; 290,000 compounds, 3.8% hits; inhibition, % (no concentration beside the values);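 active = mean replicate inhibition above about 79%, with every replicate also reaching it, limit read from the data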
Target sequence (P55789 whole entry, looked up): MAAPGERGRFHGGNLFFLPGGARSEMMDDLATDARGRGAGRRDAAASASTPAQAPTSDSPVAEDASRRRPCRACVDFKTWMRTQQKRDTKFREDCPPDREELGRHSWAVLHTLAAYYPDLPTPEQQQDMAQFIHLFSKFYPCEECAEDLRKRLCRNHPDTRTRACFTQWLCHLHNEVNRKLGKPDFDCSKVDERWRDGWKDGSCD
UBC13 inh = UBC13 polyubiquitin chain formation inhibitors, primary screen, biochemical, TR-FRET, uHTS; Ubiquitin-conjugating enzyme E2 N (Homo sapiens), P61088; inhibition, % at 20 µM; 330,000 compounds, 0.47% hits; in the data active = inhibition above about 45%, passing the limit was not always enough
Target sequence (P61088 whole entry, looked up): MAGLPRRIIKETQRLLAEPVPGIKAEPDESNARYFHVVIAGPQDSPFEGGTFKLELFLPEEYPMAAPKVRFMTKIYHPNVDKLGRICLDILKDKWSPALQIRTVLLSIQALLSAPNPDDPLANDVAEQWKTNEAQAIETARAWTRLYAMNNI
Rin1-Abl PPI inh = inhibitors of Rin1-Abl protein binding, primary screen, biochemical, TR-FRET; AID 588664, 2011; inhibition, % at 7.35 µM; 360,000 compounds, 0.4% hits; Tyrosine-protein kinase ABL1 (Homo sapiens) + Ras and Rab interactor 1 (Homo sapiens), …; in the data active = inhibition above about 5%, passing the limit was not always enough
RBBP9 inh = human RBBP9 inhibitors, primary screen, biochemical, fluorescence polarization, FP-Rh probe, HTS; recombinant RBBP9; inhibition, % at 7.94 µM; AID 1515, 2009; 220,000 compounds, 0.2% hits;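 active = inhibition above the campaign mean of all tested compounds plus 3 SD, cut at about 14% in these data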;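 also: plate controls were DMSO wells with RBBP9 for no effect and wells lacking RBBP9 protein for full effect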
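System: RBBP9 protein / Buffer or medium: Tris/NaCl buffer pH 8.0 with 0.1% Pluronic / Probe or stimulus: Serine-hydrolase probe FP-Rh, 375 nM pre-mixing / Dosing: 7.94 µM single dose, 0.794% DMSO / Times: enzyme-compound preincubation 30 min, then probe labeling 45 min, 25 °C / Technique: fluorescence polarization (mP), excitation 525 nm, emission 598 nm / Replication: singlicate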
PREPL inhibitor = PREPL enzyme inhibitors, primary screen, biochemical, fluorescence polarization. Prolyl endopeptidase-like (Homo sapiens), Q4J6C6. recombinant PREPL, fluorescence polarization activity-based probe. inhibition, % at 5.96 µM. 320,000 compounds, 0.68% hits; in the data active = inhibition above about 43%;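 also: 0% = enzyme with DMSO and 100% = wells lacking enzyme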
* marks the source's active call; other numbers are inactive results; x = no result given. Sampled rows, rich in hits. Any-hit rate of the full collection: about 4.3%.

SMILES | SUMO HTRF inh | ALR inh | UBC13 inh | Rin1-Abl PPI inh | RBBP9 inh | PREPL inhibitor
C/C(=N\NC(=O)Cc1c(C)[nH][nH]c1=O)c1ccc(Cl)c(Cl)c1 | -1 | 18 | -2 | -2 | -2 | 4
COc1ccc(N(CC(=O)Nc2cc(Cl)ccc2C)S(=O)(=O)c2c(C)n[nH]c2C)cc1 | 5 | 0 | -4 | -6 | x | 3
CC1CC/C(=N/Nc2ccccc2)C(=O)N1 (centres undefined) | -9 | 99* | -8 | -4 | -5 | 8
CCn1c(SCC(=O)Nc2ccc(N(C)C)cc2)nnc1C1CC1 | -7 | 99* | 7 | 4 | x | 13
COc1ccc(C(=O)OCCc2sc[n+](CC(=O)c3ccccc3)c2C)cc1 | -9 | x | 3 | 4 | x | 26
Clc1ccc2c(NCc3ccccn3)ccnc2c1 | 6 | -5 | 3 | 1 | x | 8
Cc1ccc(OCC(=O)Nc2ccc(N3CCN(C(=O)c4ccc(C)cc4)CC3)cc2)cc1 | 1 | 0 | 0 | 2 | -4 | 9
Cc1[nH]n(C(N)=S)c(=O)c1N=Nc1cccc([N+](=O)[O-])c1C | -2 | 98* | -11 | 0 | x | 11
COC(=O)c1ccc2nc(-c3ccccc3)c(Cc3ccccc3OC)n2c1 | x | x | x | 4 | x | x
CN(C)CC(C)(C)CN=Cc1c(O)[nH]c2ccccc12 | 8 | 99* | -6 | -4 | -1 | -16
Cc1cccc(/C=N/Nc2nncc3ccccc23)c1 | 18 | 97* | -8 | 1 | -6 | 0
Cc1ccccc1-c1nc(CS(=O)(=O)CC(=O)NCc2ccccc2)c(C)o1 | -4 | -6 | 1 | 0 | -4 | -48
O=C(NCc1cccs1)C1Cc2c(-c3ccc(Cl)cc3)ccnc2O1 (centres undefined) | x | x | x | -2 | x | x
CN(C)c1ccc(Nc2cc(Cl)ncn2)cc1 | -6 | 99* | -9 | -2 | x | 37
S=c1[nH]ncn1/N=C/c1ccco1 | x | x | x | -4 | x | x
CC(C)OC(=O)C(C(=O)C(F)(F)F)c1cc(NS(=O)(=O)c2ccc3ccccc3c2)c2ccccc2c1O (centres undefined) | 71* | x | -29 | -2 | 6 | -1
Cc1ccc(NC(=O)c2cc(NC(=O)/C=C\C(=O)O)ccc2N2CCCCC2)cc1 | -9 | 99* | x | 2 | x | 7
O=[N+]([O-])c1ccc(N2CCN(CC3CCCCC3)CC2)cc1 | -8 | -1 | 5 | 4 | x | 18
O=C(/C=C/c1ccco1)Nc1ccccc1N1CCCC1 | 15 | 99* | -4 | -1 | 1 | 14
Cc1oc(-c2ccccc2F)nc1CS(=O)CC(=O)NCc1ccc(F)cc1 (centres undefined) | 1 | 99* | -5 | -2 | x | 14
Cc1ccc(-n2nc3c(=O)n(CC(=O)NCc4ccc(C)o4)nc(C)c3c2C)cc1 | -1 | -2 | 4 | 1 | x | 15
Cc1ccccc1C(=O)NCC(=O)OC1CCCCC1=O (centres undefined) | x | -8 | 0 | 0 | x | 2
Cc1c(NS(=O)(=O)c2ccccc2)cc(Cl)c(O)c1C | 9 | 99* | -2 | -4 | -1 | -1
Cc1ccc(NC2CCCN(C(=O)C3CCCC3)C2)cc1C (centres undefined) | 11 | 99* | -4 | -1 | x | 26
COc1cccc(N(CC(=O)N/N=C(\C)c2cccs2)S(C)(=O)=O)c1 | 0 | 0 | 6 | 2 | -8 | 2
SMILES | SUMO HTRF inh | ALR inh | UBC13 inh | Rin1-Abl PPI inh | RBBP9 inh | PREPL inhibitor
O=C(NCc1ccccc1Cl)c1cc2ccccc2oc1=O | 7 | -1 | 4 | -4 | x | -8
Cc1ccc(S(=O)(=O)Nc2c(Cl)c(Cl)c(O)c3ccccc23)cc1 | 92* | 48 | -17 | x | x | 4
COc1cc(-c2nc3ccccn3c2N)ccc1O | 14 | x | 6 | -1 | x | 4
Cc1[nH]c2ccccc2c1C(=O)C(=O)N1CCN(C(=O)c2ccco2)CC1 | -22 | 13 | -5 | -4 | -2 | -1
C=CCNc1nc2c3ccccc3n(C(C)=O)c2s1 | 2 | 96* | -24 | -2 | -6 | 6
Nc1nc(CSc2nc3ccccc3s2)nc(N2CCOCC2)n1 | -7 | 99* | 5 | 6 | -2 | 8
O=C(COc1ccccc1)Nc1ccc(N2CCCCC2)cc1 | x | 1 | 0 | 2 | x | 21
O=C1/C(=C/c2ccncc2)SC(=S)N1Nc1ccccc1 | -11 | 99* | -4 | 2 | -6 | -6
COc1ccc(C)cc1S(=O)(=O)Nc1ccc2c(c1)N(C(C)=O)CCC2 | x | x | -3 | 1 | x | -7
O=c1/c(=C\c2ccc(F)cc2)sc2n1CCCN=2 | 14 | 49 | -11 | -1 | 3 | 4
O=C(c1ccc(OC2CCN(C/C=C/c3ccccc3)CC2)cc1)N1CCCC1 | -4 | 2 | -5 | 3 | x | 18
CCCNC(=O)C1(C)CCCN(C(=O)c2ccc(F)cc2Cl)C1 (centres undefined) | x | x | x | -1 | x | x
COCCc1ccc(OC2(C)CCN(Cc3cccn3-c3nccs3)C2)cc1 (centres undefined) | x | x | x | -1 | x | x
O=C(COC(=O)C1CC2CCCC(C1)C2=O)NNC(=O)c1ccc([N+](=O)[O-])cc1 (centres undefined) | x | -9 | -5 | -1 | x | 1
CC(=O)NC(c1cccs1)c1cc([N+](=O)[O-])c2cccnc2c1O (centres undefined) | -8 | -66 | x | 17* | -5 | 25
CCCC[C@@H]1CNCCN1CC1(c2ccccc2)CC1 | x | 0 | 8 | 2 | x | -3
Fc1cccc(Cc2c(C3CCCCC3)nc3ccc(Br)cn23)c1 | x | x | x | 4 | x | x
COc1ccc2c(c1)c1ncn(CCc3ccccc3)c(=O)c1n2C | 24 | 91* | 18 | 3 | 4 | 42
CCC1(c2ccc(Cl)cc2)NC(=S)N(c2ccccc2)N1 (centres undefined) | 10 | 94* | -1 | -2 | -6 | 9
Cc1ccc(N/N=C(\C#N)C(=N)N2CCCCC2)cc1 | 7 | 99* | -3 | -2 | -6 | 16
CCCN1C=CC(=CC=C(C#N)C#N)C=C1 | -28 | 99* | -158 | -22 | -9 | 7
O=C(NCC(c1cccnc1)N1CCN(c2ccccc2)CC1)c1ccco1 (centres undefined) | x | 99* | -2 | -3 | -8 | 15
CCOc1ccccc1Oc1c(C)oc2c(CN3CCN(C)CC3)c(O)ccc2c1=O | 50* | 0 | 24 | -4 | -1 | -1
O=C(NCC1CCCO1)C1CCCN(S(=O)(=O)c2ccc(Cl)cc2)C1 (centres undefined) | 8 | -3 | -4 | 2 | x | -4
COc1ccc(-n2c(SCC(=O)Nc3cccc4ccccc34)nc(O)cc2=O)cc1 | 6 | 99* | -5 | -1 | -21 | 0
